Test results from ChEMBL document CHEMBL4837217, “Design, synthesis, in vitro and in vivo biological evaluation of pyranone-piperazine analogs as potent antileishmanial agents” (Eur J Med Chem, 2021).
Active and inactive are the calls of the source. No cut-off for these calls is given here.

Experiments:
[1] = tested on: Leishmania donovani; test: Induction of mitochondrial membrane potential dysfunction in Leishmania donovani MHOM/IN/80/Dd8 promastigotes assessed as cells with mitochondrial depolarization at 50 uM incubated for 72 hrs by JC1 staining based flow cytometry (reference value: 3.63%); assay type: functional
[2] = tested on: Leishmania; test: Antileishmanial activity against Leishmania; assay type: functional, organism-based
Outline: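 Antiamastigote assay: J774 murine macrophages in RPMI + 10% FBS, infected 24 h at 37 °C, 5% CO2 with stationary-phase luciferase-transfected L. donovani Dd8 promastigotes (1:8 macrophage:parasite). Infectivity confirmed by Giemsa staining on parallel slides. Compounds then added and incubated 72 h. Read-out by luciferase luminescence. IC50 from four-parameter Hill nonlinear regression of the dose-response.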

[3] = tested on: Leishmania donovani; test: Antileishmanial activity against log phase of Leishmania donovani MHOM/IN/80/Dd8 promastigotes assessed as reduction in cell viability at 50 uM incubated for 72 hrs by MTT assay; assay type: functional
Outline: (§1)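 Log-phase luciferase-transfected L. donovani Dd8 promastigotes (M199 + 10% FBS, 24 °C) treated with compounds at 25 and 50 µM in DMSO, with 0.1% DMSO vehicle control. After 72 h, MTT added 4 h. Formazan dissolved in DMSO, read at 570 nm. Percent inhibition reported as mean ± SD of at least three independent experiments in replicate.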

[4] = tested on: Leishmania donovani; test: Antileishmanial activity against Leishmania donovani MHOM/IN/80/Dd8 infected in BALB/c mouse assessed as reduction in intracellular amastigote burden in spleen at 50 mg/kg, ip for 5 days and measured at 1 week post-treatment by Giemsa staining based assay relative to control; assay type: functional; conditions: time 12.0 day
Outline: (§2)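 Female BALB/c mice (20–25 g), 5/group, infected iv with 2 × 10^7 stationary-phase L. donovani promastigotes. Infection confirmed at 2 wk, then 50 mg/kg ip daily for 5 consecutive days. Vehicle was 5% DMSO. Sacrificed day 7 post-treatment. Giemsa-stained liver/spleen impression smears counted as amastigotes/1000 nucleated cells, expressed as LDU (amastigotes per nucleated cell × organ weight in mg), compared with untreated infected controls.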

[5] = tested on: Leishmania donovani; test: Antileishmanial activity against log phase of Leishmania donovani MHOM/IN/80/Dd8 promastigotes assessed as reduction in cell viability at 25 uM incubated for 72 hrs by MTT assay; assay type: functional; outline: as §1
[6] = tested on: Leishmania donovani; test: Antileishmanial activity against amastigote stage of Leishmania donovani MHOM/IN/80/Dd8 harboring luciferase gene infected in mouse J774 cells assessed as parasite killing at 50 to 100 uM incubated for 72 hrs by Steady-Glo reagent based luciferase assay; assay type: functional; conditions: dose 50-100 µM
Outline: (§3)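 J774 murine macrophages, 4 × 10⁴ cells/well in RPMI with 10% FBS for 24 h, are infected for 24 h at 37 °C, 5% CO₂ with stationary-phase luciferase-transfected L. donovani Dd8 promastigotes at a 1:8 macrophage:parasite ratio. Compounds are dissolved in DMSO. Luminescence is read after Steady-Glo is added in PBS. IC₅₀ is taken from a four-parameter Hill nonlinear regression. Miltefosine is the reference.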

[7] = tested on: Leishmania donovani; test: Antileishmanial activity against log phase of Leishmania donovani MHOM/IN/80/Dd8 promastigotes assessed as reduction in cell viability by MTT assay; assay type: functional, organism-based; conditions: time 12-72 hrs, TDE = time-dependent effect
[8] = tested on: Leishmania donovani; test: Antileishmanial activity against amastigote stage of Leishmania donovani MHOM/IN/80/Dd8 harboring luciferase gene infected in mouse J774 cells assessed as parasite killing incubated for 72 hrs by Steady-Glo reagent based luciferase assay; assay type: functional, organism-based; conditions: dose 3.12-50 µM; outline: as §3
[9] = tested on: Leishmania donovani; test: Antileishmanial activity against amastigote stage of Leishmania donovani MHOM/IN/80/Dd8 harboring luciferase gene infected in mouse J774 cells assessed as parasite growth inhibition at 25 uM incubated for 72 hrs by Steady-Glo reagent based luciferase assay; assay type: functional; conditions: for inhibition at 25 µM: MHOM/IN/80/Dd8, J774; outline: as §3
[10] = tested on: Leishmania donovani; test: Antileishmanial activity against amastigote stage of Leishmania donovani MHOM/IN/80/Dd8 harboring luciferase gene infected in mouse J774 cells assessed as parasite growth inhibition by Giemsa staining based analysis; assay type: functional, organism-based; conditions: time 12-72 hrs, TDE = time-dependent effect
Outline: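 J774 macrophages are infected for 24 h with stationary-phase luciferase-transfected Dd8 promastigotes at a 1:8 ratio in chamber slides. After compound treatment, cells are fixed and Giemsa-stained, and intracellular amastigotes are counted by microscopy.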

[11] = tested on: Leishmania donovani; test: Antileishmanial activity against amastigote stage of Leishmania donovani MHOM/IN/80/Dd8 harboring luciferase gene infected in mouse J774 cells assessed as parasite growth inhibition at 50 uM incubated for 72 hrs by Steady-Glo reagent based luciferase assay; assay type: functional; conditions: for inhibition at 50 µM: MHOM/IN/80/Dd8, J774; outline: as §3
[12] = tested on: Leishmania donovani; test: Antileishmanial activity against amastigote stage of Leishmania donovani MHOM/IN/80/Dd8 harboring luciferase gene infected in mouse J774 cells assessed as parasite growth inhibition incubated for 72 hrs by Steady-Glo reagent based luciferase assay; assay type: functional, organism-based; conditions: MHOM/IN/80/Dd8, J774, 72 h; outline: as §3
[13] = Cytotoxicity against mouse J774 cells assessed as reduction in cell viability incubated for 72 hrs by MTT assay; assay type: cell-based
Outline: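 J774 macrophages seeded at 1 × 10^5 cells/well overnight, then exposed to graded concentrations (7.81–500 µM) for 72 h at 37 °C, 5% CO2. MTT (5 mg/mL) added for 2 h, formazan solubilized in DMSO and read at 570 nm. CC50 taken as 50% viability loss relative to untreated cells.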

[14] = tested on: Leishmania donovani; test: Antileishmanial activity against Leishmania donovani MHOM/IN/80/Dd8 infected in BALB/c mouse assessed as reduction in intracellular amastigote burden in liver at 50 mg/kg, ip for 5 days and measured at 1 week post-treatment by Giemsa staining based assay relative to control; assay type: functional; conditions: time 12.0 day; outline: as §2
[15] = tested on: Splenocyte; test: Immunomodulatory activity in BALB/c mouse infected with Leishmania donovani amastigotes assessed as increase in IL-12 level in splenocytes supernatants at 25 mg/kg, po for 5 days; assay type: functional, organism-based; conditions: time 5.0 day
[16] = tested on: Splenocyte; test: Immunomodulatory activity in BALB/c mouse infected with Leishmania donovani amastigotes assessed as decrease in TGF-beta level in splenocytes supernatants at 25 mg/kg, po for 5 days; assay type: functional, organism-based; conditions: time 5.0 day
[17] = tested on: Splenocyte; test: Immunomodulatory activity in BALB/c mouse infected with Leishmania donovani amastigotes assessed as increase in IFN-gamma level in splenocytes supernatants at 25 mg/kg, po for 5 days; assay type: functional, organism-based; conditions: time 5.0 day
[18] = tested on: Splenocyte; test: Immunomodulatory activity in BALB/c mouse infected with Leishmania donovani amastigotes assessed as decrease in IL-10 level in splenocytes supernatants at 25 mg/kg, po for 5 days; assay type: functional, organism-based; conditions: time 5.0 day
[19] = tested on: Leishmania donovani; test: Antileishmanial activity against Leishmania donovani MHOM/IN/80/Dd8 infected in BALB/c mouse assessed as reduction in organ intracellular amastigote burden at 25 mg/kg, po for 5 days and measured at 1 week post-treatment by Giemsa staining based assay relative to control; assay type: functional; conditions: MHOM/IN/80/Dd8, po, 288 h, time 12 day
Outline: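 Female BALB/c mice (20–25 g), 5/group, infected iv with 2 × 10^7 stationary-phase L. donovani promastigotes. Reference drug given orally at 25 mg/kg daily for 5 consecutive days. Sacrificed day 7 post-treatment. Liver and spleen impression smears fixed in methanol, stained with 30% Giemsa for 2 h. Amastigotes/1000 nucleated cells counted and expressed as LDU.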

| SMILES | inhibition at 50 µM [3] [%] | inhibition at 25 µM [5] [%] | inhibition at 25 µM [9] [%] | inhibition at 50 µM [11] [%] | other results |
| --- | --- | --- | --- | --- | --- |
| N#CC(C#N)=NNc1cccc(Cl)c1 [CARBONYL CYANIDE M-CHLOROPHENYLHYDRAZONE] | – | – | – | – | Activity [1]: 95.6% |
| CCn1nc2cc(N/C(C)=C3/C(=O)C=C(C)OC3=O)ccc2c1Cl | – | – | – | – | IC50 [2]: 2.48 µM |
| N#Cc1c(N2CCN(c3ccccc3O)CC2)cc(-c2cccs2)oc1=O | 90.2 | 81.3 | 84.7 | 89.3 | Activity [4]: Active; Activity [6]: >89%; Activity [7]: Tde; Activity [8]: Dose-Dependent Effect; Activity [10]: Tde; IC50 [12]: 15.3 µM; CC50 at 72 h [13]: 311 µM; Activity [14]: Active |
| N#Cc1c(N2CCN(c3ccccc3Cl)CC2)cc(-c2ccccc2)oc1=O | 72.9 | 46.9 | 49.2 | 73.7 | – |
| N#Cc1c(N2CCN(c3ccccc3O)CC2)c2c(oc1=O)-c1ccccc1C2 | 82.2 | 14.2 | 37.8 | 60 | – |
| N#Cc1c(N2CCN(c3ccccc3O)CC2)cc(-c2cccs2)c2c1CCSC2 | – | – | 65 | 72.6 | inhibition [3]: inactive; inhibition [5]: inactive |
| COc1ccc(-c2cc(N3CCN(c4ccccc4O)CC3)c(C#N)c(=O)o2)cc1 | 86.3 | 78.3 | 51.8 | 84.4 | IC50 [12]: 13 µM |
| CCCCCCCCCCCCCCCCOP(=O)([O-])OCC[N+](C)(C)C [MILTEFOSINE] | 99.7 | 99.4 | 91.2 | 95.3 | Activity [15]: Active; Activity [16]: Active; Activity [17]: Active; Activity [18]: Active; inhibition in vivo at 25 mg/kg [19]: > 97%; IC50 [12]: 12.8 µM |
| N#Cc1c(N2CCN(c3ccccc3O)CC2)cc(-c2ccccc2)c2c1CSC2 | 87.8 | 82.1 | – | – | inhibition [9]: inactive; inhibition [11]: inactive |
| N#Cc1c(N2CCN(c3ccccc3O)CC2)cc(-c2ccc(Br)cc2)oc1=O | – | – | 14.5 | 35.1 | inhibition [3]: inactive; inhibition [5]: inactive |
| N#Cc1c(N2CCN(c3ccccc3O)CC2)c2c(oc1=O)-c1ccccc1CC2 | 81.3 | 35.9 | 37.8 | 64.8 | – |
| N#Cc1c2c(c3c(c1N1CCN(c4ccccc4O)CC1)Cc1ccccc1-3)CSC2 | – | – | 45.5 | 57.3 | inhibition [3]: inactive; inhibition [5]: inactive |
